Measurements collected from several papers.
Each line is one published result; the experiments were not run side by side.
ADORA3: Adenosine receptor A3 (ADORA3, Homo sapiens, UniProt P0DMS8)
DRD2: D(2) dopamine receptor (DRD2, Homo sapiens, UniProt P14416)
MC1R: Melanocyte-stimulating hormone receptor (MC1R, Homo sapiens, UniProt Q01726)
Liver carboxylesterase: Liver carboxylesterase (Sus scrofa, UniProt Q29550)

SMILES | target | assay | conditions | Ki [µM]
C=CN1CCCn2c1nc1c2c(=O)n(C)c(=O)n1C | ADORA3 | ligand displacement, radioligand | cell membranes | > 10
CNC(=O)[C@@]12C[C@@H]1[C@@H](n1cnc3c(NCc4cn(-c5ccc(F)c(N)c5)nn4)nc(Cl)nc31)[C@H](O)[C@@H]2O | ADORA3 | ligand displacement, radioligand | cell membranes | 0.0226
c1ccc(CCC2=NCCN2CCc2ccccc2)cc1 | DRD2 | ligand displacement, radioligand | – | > 10
CCNC(=O)[C@H]1O[C@@H](n2cnc3c(N)nc(NN=CC4CCC=CO4)nc32)[C@H](O)[C@@H]1O (stereo partly shown) | ADORA3 | ligand displacement, radioligand | – | 0.00632
CCCCCC(C)N1CCCn2c1nc1c2c(=O)n(C)c(=O)n1C (stereo not shown) | ADORA3 | ligand displacement, radioligand | cell membranes | > 10
C#CCNc1nc(Cl)nc2c1ncn2[C@H]1[C@H](O)[C@H](O)[C@]2(C(=O)NC)C[C@H]12 | ADORA3 | ligand displacement, radioligand | cell membranes | 0.0015
CCCCCCN1CCCn2c1nc1c2c(=O)n(C)c(=O)n1C | ADORA3 | ligand displacement, radioligand | cell membranes | > 10
CC[C@H](C)[C@H](NC(=O)CN)C(=O)N[C@H](C(=O)N[C@@H](CC(N)=O)C(=O)N[C@H](C(=O)N[C@@H](CC(C)C)C(=O)N[C@@H](CCC(N)=O)C(=O)N[C@@H](CCCCN)C(=O)N[C@@H](Cc1ccc(O)cc1)C(=O)N[C@@H](Cc1ccc(O)cc1)C(=O)N[C@@H](CO)C(=O)N[C@@H](CCCNC(=N)N)C(=O)N[C@H](C(=O)N[C@@H](CCCNC(=N)N)C(=O)NCC(=O)NCC(=O)N[C@@H](CCCNC(=N)N)C(=O)N[C@H]1CSSC[C@@H](C(=O)N[C@@H](CO)C(=O)N[C@H](C(=O)N[C@@H](CCCNC(=N)N)C(=O)NCC(=O)N[C@@H](CCCNC(=N)N)C(=O)N[C@@H](CCCCN)C(=O)N[C@@H](CO)C(=O)N[C@@H](CO)C(=O)N[C@@H](CCCNC(=N)N)C(=O)N[C@@H](CCCNC(=N)N)C(=O)N[C@@H](CCCCN)C(=O)N[C@@H](CCCCN)C(N)=O)[C@@H](C)O)NC(=O)[C@H](CCCCN)NC(=O)CNC(=O)[C@H]([C@@H](C)CC)NC(=O)[C@H](CCC(N)=O)NC(=O)[C@H](CCC(=O)O)NC(=O)[C@H](CCC(=O)O)NC(=O)[C@H](CCCCN)NC(=O)[C@@H]2CCCN2C(=O)[C@H](CC(C)C)NC(=O)[C@H](CO)NC(=O)[C@H](CO)NC(=O)[C@H](CC(C)C)NC(=O)[C@H](C(C)C)NC(=O)[C@H](C)NC1=O)C(C)C)[C@@H](C)O)[C@@H](C)CC | MC1R | ligand displacement in cells | – | 0.373
COc1cccc(CCC2=NCCN2CCc2ccccc2)c1 | DRD2 | ligand displacement, radioligand | – | > 10
CC/C=C\C/C=C\C/C=C\C/C=C\C/C=C\C/C=C\CCC(=O)O | Liver carboxylesterase | enzyme activity, inhibitor, HPLC | pH 7.4 | 3.7
CCN1CCCn2c1nc1c2c(=O)n(C)c(=O)n1C | ADORA3 | ligand displacement, radioligand | cell membranes | > 10
CCCCC[C@H](O)/C=C/[C@H]1[C@H](O)CC(=O)[C@@H]1C/C=C\CCCC(=O)O | Liver carboxylesterase | enzyme activity, inhibitor, HPLC | pH 7.4 | > 28
NCCCC[C@H](NC(=O)[C@@H]1CCCN1C(=O)[C@@H]1CSSC[C@H](N)C(=O)N[C@@H](Cc2ccc(O)cc2)C(=O)N[C@@H](Cc2ccccc2)C(=O)N[C@@H](CCC(N)=O)C(=O)N[C@@H](CC(N)=O)C(=O)N1)C(=O)NCC(N)=O | Vasopressin V2 receptor (AVPR2, Homo sapiens, UniProt P30518) | ligand displacement, radioligand | cell membranes | 0.01
CCCC[C@H](NC(=O)[C@H](CO)NC(=O)[C@H](Cc1ccc(O)cc1)NC(=O)[C@H](CO)NC(C)=O)C(=O)N[C@@H](CCC(=O)O)C(=O)N[C@@H](Cc1c[nH]cn1)C(=O)N[C@@H](C)C(=O)N[C@@H](CCCNC(=N)N)C(=O)N[C@@H](Cc1c[nH]c2ccccc12)C(=O)NCC(=O)N[C@@H](CCCCN)C(=O)N1CCC[C@H]1C(=O)N[C@H](C(=O)NCC(=O)N[C@@H](CCCCN)C(=O)N[C@@H](CCCCN)C(=O)N[C@@H](CCCNC(=N)N)C(N)=O)C(C)C | MC1R | ligand displacement in cells, radioligand | – | 0.0378
CCCCN1CCC(COC(=O)c2ccc(N)c(OCF)c2)CC1 | 5-hydroxytryptamine receptor 1E (HTR1E, Homo sapiens, UniProt P28566) | cell-free assay, radioligand | – | > 10
COc1ccc2c(c1)C(=O)N(CCN1CCN(c3ccccc3OC)CC1)C2 | DRD2 | ligand displacement, radioligand | – | 1.65
CCn1c(-c2nc3cc(C(=O)N4CCC[C@@H](N)C4)cc(OC)c3n2C)cc2cccnc21 | Protein-arginine deiminase type-2 (PADI2, Homo sapiens, UniProt Q9Y2J8) | enzyme activity, inhibitor | – | 1580
CC(C)CCCC(C)N1CCCn2c1nc1c2c(=O)n(C)c(=O)n1C (stereo not shown) | ADORA3 | ligand displacement, radioligand | cell membranes | 2.57
CCCCC[C@H](O)/C=C/C1=C(CCCCCCC(=O)O)C(=O)CC1 | Liver carboxylesterase | enzyme activity, inhibitor, HPLC | pH 7.4 | 16
